Consider one compound from ChEMBL document CHEMBL1255392, “Pharmacokinetics of acyclovir and its metabolites in cerebrospinal fluid and systemic circulation after administration of high-dose valacyclovir in subjects with normal and impaired renal function” (Antimicrob Agents Chemother, 2010).

A word on the Cmax: it is the highest concentration seen after dosing. Broadly, the Tmax is the time at which the peak concentration occurs. Broadly, the AUC is the area under the concentration-time curve, a measure of exposure.

Series [1] relates to Homo sapiens. Put plainly: Cmax in human CSF with chronic kidney disease assessed as 8-OH-ACV level at 1500 mg, po every 12 hrs measured after fifth dose by LC/MS. Also on record: dose 1500 mg, route oral. Conditions: in vivo. Type of series: ADME, organism-based, Cerebrospinal fluid. The essentials:
(§1)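 Three CKD adults (CrCl ~15–30 ml/min) fasted around the final dose. Lumbar intrathecal catheter CSF and EDTA venous blood were taken predose and at 0.5–8 h plus 12 h, then stored at −70°C. Metabolites in serum/CSF were measured by SPE with isotope-labelled internal standards, reversed-phase HPLC and positive-ion MRM MS.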

The subject of series [2] is Homo sapiens. Put plainly: Cmax in human systemic circulation with chronic kidney disease assessed as 8-OH-ACV level at 1500 mg, po every 12 hrs measured after fifth dose by LC/MS. It counts as ADME, organism-based. Further details: dose 1500 mg, route oral. Conditions: in vivo. The essentials:
as §1

For series [3], the system named is Homo sapiens. Put plainly: Tmax in human CSF with normal renal function assessed as 8-OH-ACV level at 2000 mg, po every 6 hrs measured after fifth dose by LC/MS. It counts as ADME, organism-based, Cerebrospinal fluid. Conditions: in vivo. The essentials: (§2)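 Six volunteers with normal renal function fasted from 8 h before to 2 h after the fifth dose. Intrathecal-catheter CSF and venous blood were sampled at 0–8 h and stored at −70°C. Noncompartmental Cmax, tmax and AUCτ (0–6 h) were derived; Cavg = AUCτ/τ.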

For series [4], the system named is Homo sapiens. Put plainly: AUC (0 to 12 hrs) in human systemic circulation with chronic kidney disease assessed as 8-OH-ACV level at 1500 mg, po every 12 hrs measured after fifth dose by LC/MS. Further details: dose 1500 mg, time < 12 hr, route oral. It counts as ADME, organism-based. Conditions: in vivo. The essentials:
as §1

The subject of series [5] is Homo sapiens. Put plainly: AUC (0 to 12 hrs) in human CSF with chronic kidney disease assessed as 8-OH-ACV level at 1500 mg, po every 12 hrs measured after fifth dose by LC/MS. It counts as ADME, organism-based. Further details: dose 1500 mg, time < 12 hr, route oral. Conditions: in vivo. The essentials: as §1
For series [6], the system named is Homo sapiens. Put plainly: AUC (0 to 6 hrs) in human systemic circulation with normal renal function assessed as 8-OH-ACV level at 2000 mg, po every 6 hrs measured after fifth dose by LC/MS. Conditions: in vivo. Type of series: ADME, organism-based, Plasma. Also on record: dose 2000 mg, time < 6 hr, route oral. The essentials:
as §2

The test system of series [7] is Homo sapiens. Put plainly: Drug level in human plasma with normal renal function assessed as 8-OH acyclovir level at 2000 mg, po every 6 hrs measured after fifth dose by LC/MS. It counts as ADME, organism-based. Conditions: in vivo, read-out: Drug uptake. The essentials: as §2
For series [8], the system named is Homo sapiens. Put plainly: Tmax in human systemic circulation with normal renal function assessed as 8-OH-ACV level at 2000 mg, po every 6 hrs measured after fifth dose by LC/MS. Type of series: ADME, organism-based. Particulars: in vivo. The essentials:
as §2

The subject of series [9] is Homo sapiens. Put plainly: Tmax in human CSF with chronic kidney disease assessed as 8-OH-ACV level at 1500 mg, po every 12 hrs measured after fifth dose by LC/MS. It counts as ADME, organism-based, Cerebrospinal fluid. Conditions: in vivo. The essentials:
as §1

Series [10] relates to Homo sapiens. Put plainly: Drug level in human CSF with normal renal function assessed as 8-OH acyclovir level at 2000 mg, po every 6 hrs measured after fifth dose by LC/MS. Conditions: in vivo, read-out: Drug uptake. It counts as ADME, organism-based. The essentials: as §2
Series [11] relates to Homo sapiens. Put plainly: Cmax in human CSF with normal renal function assessed as 8-OH-ACV level at 2000 mg, po every 6 hrs measured after fifth dose by LC/MS. Type of series: ADME, organism-based, Cerebrospinal fluid. Further details: dose 2000 mg, route oral. Conditions: in vivo. The essentials:
as §2

Series [12] has as its system Homo sapiens. Put plainly: Ratio of Cmax in human CSF to Cmax in human plasma with normal renal function assessed as 8-OH-ACV level at 2000 mg, po every 6 hrs measured after fifth dose by LC/MS. It counts as ADME, organism-based. The essentials: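 For each normal-renal-function subject, the metabolite CSF Cmax was divided by the serum Cmax from samples taken 0–8 h after the fifth dose. Both were measured by LC/MS with isotope-labelled internal standards, and the ratio is given as mean ± SD.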

Series [13] has as its system Homo sapiens. Put plainly: Drug level in human plasma with chronic kidney disease assessed as 8-OH acyclovir level at 1500 mg, po every 12 hrs measured after fifth dose by LC/MS. Type of series: ADME, organism-based. Conditions: in vivo, read-out: Drug uptake. The essentials:
as §1

Series [14] concerns Homo sapiens. Put plainly: Ratio of Cmax in human CSF to Cmax in human plasma with chronic kidney disease assessed as 8-OH-ACV level at 1500 mg, po every 12 hrs measured after fifth dose by LC/MS. It counts as ADME, organism-based.
Series [15] relates to Homo sapiens. Put plainly: Tmax in human systemic circulation with chronic kidney disease assessed as 8-OH-ACV level at 1500 mg, po every 12 hrs measured after fifth dose by LC/MS. Particulars: in vivo. Type of series: ADME, organism-based. The essentials: as §1
For series [16], the system named is Homo sapiens. Put plainly: Cmax in human systemic circulation with normal renal function assessed as 8-OH-ACV level at 2000 mg, po every 6 hrs measured after fifth dose by LC/MS. Type of series: ADME, organism-based. Further details: dose 2000 mg, route oral. Particulars: in vivo. The essentials:
as §2

Series [17] deals with Homo sapiens. Put plainly: AUC (0 to 6 hrs) in human CSF with normal renal function assessed as 8-OH-ACV level at 2000 mg, po every 6 hrs measured after fifth dose by LC/MS. Type of series: ADME, organism-based. Further details: dose 2000 mg, time < 6 hr, route oral. Conditions: in vivo. The essentials: as §2
For series [18], the system named is Homo sapiens. Put plainly: Drug level in human CSF with chronic kidney disease assessed as 8-OH acyclovir level at 1500 mg, po every 12 hrs measured after fifth dose by LC/MS. It counts as ADME, organism-based. Conditions: in vivo, read-out: Drug uptake. The essentials: as §1

Turning to `Nc1nc2c(nc(O)n2COCCO)c(=O)[nH]1`, the Cmax in the series on Homo sapiens [1] stood at 290 nM; in the series with Homo sapiens [2], 1600 nM; in the series on Homo sapiens [11], 62 nM; in the series with Homo sapiens [16] it was 320 nM. For the same compound, the Tmax in the series with Homo sapiens [3] came out at 2.4 h; in the series with Homo sapiens [8] it was 3.5 h; in the series with Homo sapiens [9], 7 h; in the series on Homo sapiens [15], 4 h. In addition, the AUC came out at 17 µM·h with Homo sapiens [4], 3.1 µM·h in the series on Homo sapiens [5], 1.4 µM·h with Homo sapiens [6] and 0.34 µM·h in the series with Homo sapiens [17]. Also, the concentration with Homo sapiens [7] was 240 nM; in the series on Homo sapiens [10] it was 60 nM; in the series on Homo sapiens [13] it was 1400 nM; in the series on Homo sapiens [18], 260 nM. The results for the Ratio in the series on Homo sapiens [12] and with Homo sapiens [14] were 0.2 and 0.19, respectively.
